Measured values from ChEMBL document CHEMBL3763021 (Eur J Med Chem, 2016).
Each block holds one compound with its values, some of them ahead of it.

Assays:
[1] = Inhibition of Sonic-induced hedgehog signalling in mouse NIH3T3 cells after 48 hrs by Gli-luciferase reporter assay; assay type: cell-based; conditions: NIH3T3, 48 h
Outline: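 NIH3T3 cells stably carrying a Gli-luciferase reporter were kept in DMEM with 10% FBS and 1 µg/mL puromycin, then seeded at 2×10^4 cells/well overnight at 37 °C. Compounds at 0.05–300 nM (8 concentrations) were added in medium with 0.5% FBS and 0.7 µg/mL Sonic Hh agonist, n=4 wells, for 48 h. Readout was the Firefly/Renilla luciferase ratio in lysates.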

[2] = Cmax in Sprague-Dawley rat at 5 mg/kg, po by LC/MS/MS analysis; assay type: ADME, organism-based; set-up: dose 5 mg/kg, route oral; conditions: in vivo
Outline: (§1)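 Male SD rats, 180–240 g, 3 per compound; single dose of 1 mg/kg iv or 5 mg/kg po, dosing volume 5 mL/kg. Blood was sampled from 2 min to 24 h and centrifuged at 4 °C. Plasma underwent protein precipitation, then LC/MS/MS in SRM mode with an internal standard. Parameters were derived by noncompartmental analysis.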

[3] = AUC (0 to t) in Sprague-Dawley rat at 5 mg/kg, po by LC/MS/MS analysis; assay type: ADME, organism-based; conditions: in vivo; outline: as §1
Rattus norvegicus = experiment: Apparent volume of distribution in Sprague-Dawley rat at 5 mg/kg, po by LC/MS/MS analysis; conditions: in vivo
[4] = Clearance in Sprague-Dawley rat at 5 mg/kg, po by LC/MS/MS analysis; assay type: ADME, organism-based; conditions: in vivo; outline: as §1
[5] = Mean resident time (0 to t) in Sprague-Dawley rat at 5 mg/kg, po by LC/MS/MS analysis; assay type: ADME, organism-based; conditions: in vivo; outline: as §1
[6] = Half life in Sprague-Dawley rat at 5 mg/kg, po by LC/MS/MS analysis; assay type: ADME, organism-based; conditions: in vivo; outline: as §1
[7] = Cmax in Sprague-Dawley rat at 1 mg/kg, iv by LC/MS/MS analysis; assay type: ADME, organism-based; set-up: dose 1 mg/kg, route intravenous; conditions: in vivo; outline: as §1
[8] = AUC (0 to t) in Sprague-Dawley rat at 1 mg/kg, iv by LC/MS/MS analysis; assay type: ADME, organism-based; conditions: in vivo
Outline: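 Male SD rats, 3 per compound, 180–240 g, single iv dose at 1 mg/kg, dosing volume 5 mL/kg. Blood sampled at 2, 5, 15, 30 min and 1, 2, 4, 6, 8, 10, 24 h, then centrifuged at 4 °C. Plasma protein-precipitated and analysed by LC/MS/MS in SRM mode with internal standard. AUC(0-t) obtained by noncompartmental analysis.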

[9] = Apparent volume of distribution in Sprague-Dawley rat at 1 mg/kg, iv by LC/MS/MS analysis; conditions: in vivo
[10] = Clearance in Sprague-Dawley rat at 1 mg/kg, iv by LC/MS/MS analysis; assay type: ADME, organism-based; conditions: in vivo; outline: as §1
[11] = Mean resident time (0 to t) in Sprague-Dawley rat at 1 mg/kg, iv by LC/MS/MS analysis; assay type: ADME, organism-based; conditions: in vivo; outline: as §1
[12] = Half life in Sprague-Dawley rat at 1 mg/kg, iv by LC/MS/MS analysis; assay type: ADME, organism-based; conditions: in vivo; outline: as §1

Compound: Cc1ccc(CN2CCOCC2)cc1NC(=O)c1ccc(Nc2ncc(F)c(-c3ccc(OC(F)(F)F)cc3)n2)nc1
IC50 [1]: 0.78 nM
Cmax [7]: 770 ng/mL
AUC(0-t) [8]: 625 ng·h/mL
Vd [9]: 4.62 L/kg
clearance [10]: 26.4 mL/min/kg
MRT last [11]: 1.98 h
half-life [12]: 2.02 h

Compound: CCN(CC)Cc1ccc(C)c(NC(=O)c2ccc(Nc3nccc(-c4ccc(OC(F)(F)F)cc4)n3)cc2)c1
IC50 [1]: 2.31 nM

Compound: Cc1ccc(CN2CCOCC2)cc1NC(=O)c1ccc(Nc2ncc(C3CC3)c(-c3ccc(OC(F)(F)F)cc3)n2)cc1
IC50 [1]: 11.9 nM

Compound: Cc1ccc(CN2CCN(C)CC2)cc1NC(=O)c1ccc(Nc2ncc(F)c(-c3ccc(OC(F)(F)F)cc3)n2)cc1
IC50 [1]: 2.84 nM

More lines, in order of falling IC50 [1], values ahead:

IC50 [1]: 3.19 nM
Compound: Cc1ccc(CN(C)C)cc1NC(=O)c1ccc(Nc2ncc(F)c(-c3ccc(OC(F)(F)F)cc3)n2)cc1

IC50 [1]: 2.68 nM
Compound: Cc1ccc(CN2CCCCC2)cc1NC(=O)c1ccc(Nc2nccc(-c3ccc(OC(F)(F)F)cc3)n2)cc1

IC50 [1]: 2.56 nM
Compound: CCN(CC)Cc1ccc(C)c(NC(=O)c2ccc(Nc3ncc(F)c(-c4ccc(OC(F)(F)F)cc4)n3)cc2)c1

IC50 [1]: 1.14 nM
Cmax [7]: 3140 ng/mL
Cmax [2]: 86.6 ng/mL
AUC(0-t) [8]: 1890 ng·h/mL
AUC(0-t) [3]: 923 ng·h/mL
Vd [9]: 6.28 L/kg
Vd(app) (Rattus norvegicus): 50.45546 L/kg
clearance [10]: 8.37 mL/min/kg
CL/F [4]: 80.8 mL/min/kg
MRT last [11]: 4.23 h
MRT last [5]: 7.74 h
half-life [12]: 8.85 h
half-life [6]: 7.24 h
Compound: Cc1ccc(CN2CCOCC2)cc1NC(=O)c1ccc(Nc2ncc(F)c(-c3ccc(OC(F)(F)F)cc3)n2)cn1

IC50 [1]: 0.69 nM
Cmax [2]: 137 ng/mL
AUC(0-t) [3]: 660 ng·h/mL
Vd(app) (Rattus norvegicus): 59.60185 L/kg
CL/F [4]: 123 mL/min/kg
MRT last [5]: 4.83 h
half-life [6]: 5.56 h
Compound: Cc1ccc(CN2CCOCC2)cc1NC(=O)c1ccc(Nc2nccc(-c3ccc(OC(F)(F)F)cc3)n2)cn1
